The source of these data is ChEMBL document CHEMBL2346636, “Synthesis and biological evaluation of substituted imidazoquinoline derivatives as mPGES-1 inhibitors” (Bioorg Med Chem, 2013).

The nature of data set [1]: Half life of the compound in TFA at room temperature. The data set is classed as physicochemical. An outline of the steps:
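SEM- and Boc-protected compounds in TFA (100 equiv) at room temperature. Deprotection was monitored and reported as the time to half-conversion (T1/2) and the time to full conversion.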

Data set [2] is described as follows: Stability of the compound in NaOH/THF at room temperature. Format: physicochemical. The procedure, abridged: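 SEM-protected compound in 1 M NaOH (10 equiv) in THF at room temperature. Deprotection was monitored for up to 12 h.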
Data set [3] is described as follows: Half life of the compound in TBAF/THF under reflux.
Data set [4] can be described thus: Half life of the compound in NaOH/THF/MeOH at room temperature. The data set is classed as physicochemical. An outline of the steps:
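Boc-protected compound in 1 M NaOH (10 equiv) in THF/MeOH at room temperature. Deprotection was followed and reported as T1/2 (half-deprotection time) and the time to complete deprotection.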

The nature of data set [5]: Half life of the compound in HCl/THF at room temperature. The data set is classed as physicochemical. The procedure, abridged:
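Boc-protected compound in 4 M HCl (10 equiv) in THF at room temperature. Deprotection was followed over time and reported as the time to half-conversion (T1/2) and the time to completion.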

The target in another data set is T1, Prostaglandin E synthase (Homo sapiens, UniProt O14684).
T1 sequence (O14684 whole entry): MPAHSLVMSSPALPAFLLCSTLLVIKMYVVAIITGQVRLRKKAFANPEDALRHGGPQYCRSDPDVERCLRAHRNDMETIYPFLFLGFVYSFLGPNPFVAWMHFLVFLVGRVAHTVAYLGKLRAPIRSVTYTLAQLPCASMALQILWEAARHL
Kind of data set: Inhibition of mPGES1 (unknown origin) transfected in HEK293 cells co-expressing COX1 using arachidonic acid as substrate assessed as inhibition of PGE2 production incubated for 30 mins prior to arachidonic acid addition measured after 60 mins by HTRF assay. Format: cell-based. An outline of the steps: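 Enzyme source was microsomes from HEK293 cells co-transfected with mPGES-1 and COX-1, in 100 mM Tris-HCl pH 8.0 with 5 mM EDTA, 1 mM GSH, phenol and hematin. Compound was added in DMSO (final 1%) and preincubated 30 min at room temperature. Arachidonic acid in 0.1 M KOH started the reaction, which ran 60 min at room temperature. It was stopped with 1 M HCl, neutralized with 1 M NaOH, and PGE2 was quantified by HTRF.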

What is called half-life is how long it takes for the measured level to halve. High values mean slow loss, low ones fast loss. Consider `Cn1c(=O)c2c(nc(-c3ccccc3Cl)n2COCC[Si](C)(C)C)c2ccc(Br)cc21`, for which the values for the half-life in data set [1] and in data set [3] were below 5 min and 30 min, respectively. For the same compound, the Stability result in data set [2] is recorded as “Stable”.

As for `Cn1c(=O)c2c(nc(-c3ccccc3Cl)n2C(=O)OC(C)(C)C)c2ccc(Br)cc21`, the half-life in data set [4] is 15 min; in data set [5], 30 min; in data set [1], below 5 min.

In general, IC50 refers to the concentration that gives 50% inhibition. As to `Nc1nc2cc(Br)ccc2c2[nH]c(-c3ccccc3Cl)nc12`, the IC50 at Prostaglandin E synthase is 1070 nM.

As for `CNc1nc2cc(Br)ccc2c2nc(-c3ccccc3Cl)[nH]c12`, on Prostaglandin E synthase, the IC50 was 631 nM.

On to `CN(C)c1nc2cc(Br)ccc2c2[nH]c(-c3ccccc3Cl)nc12`, for which, on Prostaglandin E synthase, the half-inhibitory concentration (IC50) turned out to be 387 nM.

For the compound `S=c1[nH]c2cc(Br)ccc2c2nc(-c3ccccc3Cl)[nH]c12`, the IC50 at Prostaglandin E synthase turned out to be 83 nM.

With `CSc1nc2cc(Br)ccc2c2nc(-c3ccccc3Cl)[nH]c12`, on Prostaglandin E synthase, the IC50 was found to be 31 nM.

Regarding `CCSc1nc2cc(Br)ccc2c2[nH]c(-c3ccccc3Cl)nc12`, the IC50 on Prostaglandin E synthase came to 59 nM.

Turning to `Cn1c(=O)c2[nH]c(-c3ccccc3Cl)nc2c2ccc(Br)cc21`, on Prostaglandin E synthase, the 50% inhibitory concentration (IC50) was 85 nM.

For `CCn1c(=O)c2[nH]c(-c3ccccc3Cl)nc2c2ccc(Br)cc21`, the IC50 at Prostaglandin E synthase was 106 nM.

`O=c1c2[nH]c(-c3ccccc3Cl)nc2c2ccc(Br)cc2n1Cc1ccccc1`: the IC50 on Prostaglandin E synthase came out at 226 nM.

With `Cn1c(-c2ccccc2Cl)nc2c(=O)[nH]c3cc(Br)ccc3c21`, the IC50 at Prostaglandin E synthase is above 10000 nM.

Consider `Cn1c(-c2ccccc2Cl)nc2c3ccc(Br)cc3[nH]c(=O)c21`, for which, at Prostaglandin E synthase, the IC50 was found to be 9810 nM.

In the case of `O=c1[nH]c2cc(Br)ccc2c2nc(-c3ccccc3Cl)n(Cc3ccccc3)c12`, the IC50 on Prostaglandin E synthase is above 10000 nM.

Consider `Cn1c(-c2ccccc2Cl)nc2c3ccc(Br)cc3n(C)c(=O)c21`, for which the IC50 at Prostaglandin E synthase was above 10000 nM.
